The target in one test is T1, Histone deacetylase 7 (Homo sapiens, UniProt Q8WUI4).
T1 sequence (Q8WUI4 whole entry): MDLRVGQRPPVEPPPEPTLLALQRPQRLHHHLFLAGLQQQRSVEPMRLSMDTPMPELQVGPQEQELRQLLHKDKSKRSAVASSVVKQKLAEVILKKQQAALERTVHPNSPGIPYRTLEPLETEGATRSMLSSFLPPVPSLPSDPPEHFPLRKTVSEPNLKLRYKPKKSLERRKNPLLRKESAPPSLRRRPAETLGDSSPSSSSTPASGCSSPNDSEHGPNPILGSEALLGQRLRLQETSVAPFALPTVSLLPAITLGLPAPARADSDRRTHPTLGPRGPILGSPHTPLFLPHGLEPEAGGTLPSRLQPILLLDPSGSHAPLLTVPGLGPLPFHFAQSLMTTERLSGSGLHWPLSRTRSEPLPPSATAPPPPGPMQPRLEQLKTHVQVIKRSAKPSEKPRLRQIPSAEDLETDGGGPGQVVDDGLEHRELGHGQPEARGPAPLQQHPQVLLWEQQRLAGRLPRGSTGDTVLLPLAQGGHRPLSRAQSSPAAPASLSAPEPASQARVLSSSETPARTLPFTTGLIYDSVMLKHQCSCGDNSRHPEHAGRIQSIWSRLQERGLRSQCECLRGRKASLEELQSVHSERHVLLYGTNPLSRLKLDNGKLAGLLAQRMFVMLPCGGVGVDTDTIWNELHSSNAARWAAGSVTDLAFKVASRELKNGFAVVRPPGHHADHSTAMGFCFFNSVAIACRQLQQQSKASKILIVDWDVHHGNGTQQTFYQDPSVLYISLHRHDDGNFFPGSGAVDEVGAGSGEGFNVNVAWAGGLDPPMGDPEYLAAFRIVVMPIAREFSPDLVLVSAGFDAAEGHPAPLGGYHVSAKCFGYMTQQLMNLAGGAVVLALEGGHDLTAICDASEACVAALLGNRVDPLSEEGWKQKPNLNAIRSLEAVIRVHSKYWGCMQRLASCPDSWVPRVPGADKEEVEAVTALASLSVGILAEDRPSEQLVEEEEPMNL
As to the kind of experiment: Inhibition of N-terminal GST-tagged recombinant human HDAC7 (518) expressed in baculovirus using acetyl-Lys(trifluoroacetyl)-AMC as substrate after 1 hr by fluorescence plate reader analysis.

For test [1], the target named is T2, Protein deacetylase HDAC6 (Homo sapiens, UniProt Q9UBN7).
T2 sequence (Q9UBN7 whole entry): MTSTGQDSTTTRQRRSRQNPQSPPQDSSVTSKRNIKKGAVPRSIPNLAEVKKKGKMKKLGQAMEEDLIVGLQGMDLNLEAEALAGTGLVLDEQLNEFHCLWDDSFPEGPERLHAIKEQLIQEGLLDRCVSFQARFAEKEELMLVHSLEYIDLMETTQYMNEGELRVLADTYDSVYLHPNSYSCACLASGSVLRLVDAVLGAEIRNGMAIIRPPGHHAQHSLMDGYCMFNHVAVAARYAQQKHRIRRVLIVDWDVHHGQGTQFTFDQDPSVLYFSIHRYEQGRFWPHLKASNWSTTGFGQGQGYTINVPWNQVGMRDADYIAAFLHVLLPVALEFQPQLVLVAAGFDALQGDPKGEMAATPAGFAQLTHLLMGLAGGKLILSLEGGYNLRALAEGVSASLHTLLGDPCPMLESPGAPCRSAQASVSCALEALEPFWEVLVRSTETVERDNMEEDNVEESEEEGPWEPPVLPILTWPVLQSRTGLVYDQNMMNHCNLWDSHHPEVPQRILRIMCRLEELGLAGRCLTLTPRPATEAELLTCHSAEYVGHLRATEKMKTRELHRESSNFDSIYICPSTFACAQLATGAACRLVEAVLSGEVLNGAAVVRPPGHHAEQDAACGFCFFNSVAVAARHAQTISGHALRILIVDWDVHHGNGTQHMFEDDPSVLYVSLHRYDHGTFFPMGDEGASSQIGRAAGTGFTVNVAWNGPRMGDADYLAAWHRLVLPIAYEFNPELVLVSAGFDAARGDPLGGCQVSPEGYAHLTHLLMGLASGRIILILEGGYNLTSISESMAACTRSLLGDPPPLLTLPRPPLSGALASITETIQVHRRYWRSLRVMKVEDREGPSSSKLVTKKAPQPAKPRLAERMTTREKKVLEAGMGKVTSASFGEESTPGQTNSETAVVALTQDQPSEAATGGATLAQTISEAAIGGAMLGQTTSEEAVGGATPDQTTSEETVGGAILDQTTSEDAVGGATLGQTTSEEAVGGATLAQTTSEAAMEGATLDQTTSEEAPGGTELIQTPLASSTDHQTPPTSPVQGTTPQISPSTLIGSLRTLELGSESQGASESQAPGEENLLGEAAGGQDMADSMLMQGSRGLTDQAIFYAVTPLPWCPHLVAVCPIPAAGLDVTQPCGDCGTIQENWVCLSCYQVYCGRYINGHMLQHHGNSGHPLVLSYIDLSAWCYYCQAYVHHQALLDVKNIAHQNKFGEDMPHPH
As to the kind of experiment: Inhibition of N-terminal GST-tagged recombinant HDAC6 (unknown origin) assessed as deacetylation of Ac-Arg-Gly-Lys (Ac) after 1 hr by fluorescence plate reader analysis in presence of trypsin.

The next test concerns the target Histone deacetylase 5 (Homo sapiens, UniProt Q9UQL6). Description: Inhibition of C-terminal His6x-tagged recombinant human HDAC5 (657 to 1123) expressed in baculovirus using acetyl-Lys(trifluoroacetyl)-AMC as substrate after 1 hr by fluorescence plate reader analysis.
The nature of test [2]: Selectivity ratio of IC50 for HDAC1/2 in human HeLa cell nuclear extract to IC50 for N-terminal GST-tagged recombinant HDAC6 (unknown origin). In kind it is cell-based. Put shortly: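 HDAC6 leg: 1 nM GST-HDAC6 with 8 μM Ac-Arg-Gly-Lys(Ac)-AMC. Nuclear-extract leg: 30 μg/mL HeLa nuclear extract (mainly HDAC1/2) with 20 μM of the same substrate in 50 mM Tris-Cl, 137 mM NaCl, 2.7 mM KCl, 1 mM MgCl2, pH 8.0.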

Another test addresses Histone deacetylase 2 (Homo sapiens, UniProt Q92769). Description: Inhibition of full length C-terminal His6x-tagged recombinant human HDAC2 expressed in baculovirus using Arg-His-Lys-Lys (Ac) as substrate after 2 hrs by fluorescence plate reader analysis.

Each structure is given as a SMILES string.

Histone deacetylase 2, sequence (Q92769 whole entry): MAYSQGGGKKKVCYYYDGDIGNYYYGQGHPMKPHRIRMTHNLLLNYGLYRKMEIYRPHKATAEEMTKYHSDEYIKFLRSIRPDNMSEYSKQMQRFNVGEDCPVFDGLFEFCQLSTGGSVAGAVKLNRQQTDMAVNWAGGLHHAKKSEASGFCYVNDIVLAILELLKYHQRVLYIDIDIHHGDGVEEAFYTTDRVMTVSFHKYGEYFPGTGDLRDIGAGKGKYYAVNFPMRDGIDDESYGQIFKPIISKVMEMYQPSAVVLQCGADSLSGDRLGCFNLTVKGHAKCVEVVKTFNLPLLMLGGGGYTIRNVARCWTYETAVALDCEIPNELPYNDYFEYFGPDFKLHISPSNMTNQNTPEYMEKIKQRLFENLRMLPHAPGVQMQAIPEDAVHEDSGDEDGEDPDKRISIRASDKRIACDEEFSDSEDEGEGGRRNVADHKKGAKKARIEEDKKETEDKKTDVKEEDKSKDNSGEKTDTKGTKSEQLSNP
Histone deacetylase 5, sequence (Q9UQL6 whole entry): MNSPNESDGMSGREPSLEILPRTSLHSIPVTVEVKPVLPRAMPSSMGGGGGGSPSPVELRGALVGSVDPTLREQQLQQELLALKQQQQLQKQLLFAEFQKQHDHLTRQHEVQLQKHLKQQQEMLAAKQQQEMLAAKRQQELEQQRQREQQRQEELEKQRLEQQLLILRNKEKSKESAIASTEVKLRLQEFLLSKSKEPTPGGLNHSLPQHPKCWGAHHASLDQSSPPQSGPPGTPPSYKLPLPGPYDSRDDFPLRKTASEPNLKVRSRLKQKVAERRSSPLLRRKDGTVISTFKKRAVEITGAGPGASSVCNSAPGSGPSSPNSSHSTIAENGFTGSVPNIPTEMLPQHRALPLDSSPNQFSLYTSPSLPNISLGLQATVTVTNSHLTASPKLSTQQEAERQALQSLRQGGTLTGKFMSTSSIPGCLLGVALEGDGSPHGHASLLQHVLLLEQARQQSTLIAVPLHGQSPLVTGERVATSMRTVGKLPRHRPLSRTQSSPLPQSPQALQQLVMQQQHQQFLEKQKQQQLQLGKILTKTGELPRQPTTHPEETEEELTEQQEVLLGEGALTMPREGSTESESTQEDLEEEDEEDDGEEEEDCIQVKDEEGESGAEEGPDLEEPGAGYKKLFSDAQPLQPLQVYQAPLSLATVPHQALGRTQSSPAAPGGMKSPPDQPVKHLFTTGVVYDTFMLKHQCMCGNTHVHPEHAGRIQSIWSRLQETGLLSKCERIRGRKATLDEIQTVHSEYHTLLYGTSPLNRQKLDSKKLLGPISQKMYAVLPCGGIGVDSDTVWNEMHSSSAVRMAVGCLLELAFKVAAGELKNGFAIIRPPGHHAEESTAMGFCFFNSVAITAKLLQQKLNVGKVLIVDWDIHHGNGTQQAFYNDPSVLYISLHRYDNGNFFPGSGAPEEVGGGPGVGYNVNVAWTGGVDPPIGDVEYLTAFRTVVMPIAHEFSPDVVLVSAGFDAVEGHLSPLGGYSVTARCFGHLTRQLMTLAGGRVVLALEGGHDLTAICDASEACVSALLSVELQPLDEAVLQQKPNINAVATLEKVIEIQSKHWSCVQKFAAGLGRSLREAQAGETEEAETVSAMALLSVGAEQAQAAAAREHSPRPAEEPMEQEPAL

`Cn1cccc1C(=O)N1Cc2ccc(C(=O)NO)cc2C1`: the half-maximal inhibitory concentration (IC50) on Histone deacetylase 7 is over 50 µM; in test [1] it was 0.04 µM; on Histone deacetylase 5 it was over 50 µM; at Histone deacetylase 2, over 50 µM. Also, the Ratio IC50 in test [2] worked out at 690.

On to `CC(C)(C)C(=O)N1Cc2ccc(C(=O)NO)cc2C1`, for which the half-maximal inhibitory concentration (IC50) is over 50 µM on Histone deacetylase 7, 0.089 µM in test [1], over 50 µM on Histone deacetylase 5 and over 50 µM at Histone deacetylase 2. In addition, the Ratio IC50 in test [2] was determined as 340.

With `Cn1cccc1C(=O)N1CCCc2cc(C(=O)NO)ccc2C1`, the IC50 was over 50 µM at Histone deacetylase 7, 0.26 µM in test [1], over 50 µM on Histone deacetylase 5 and over 50 µM on Histone deacetylase 2. The Ratio IC50 in test [2] was over 380.

Regarding `Cn1cccc1C(=O)NCc1ccc(C(=O)NO)cc1`, the IC50 was 4.6 µM at Histone deacetylase 7, 0.019 µM in test [1], 3.3 µM at Histone deacetylase 5 and 16 µM on Histone deacetylase 2. In addition, the Ratio IC50 in test [2] was determined as 115.

Turning to `CC(C)(C)C(=O)N1CCc2cc(C(=O)NO)ccc2C1`, the IC50 at Histone deacetylase 7 is over 50 µM; in test [1], 0.052 µM; on Histone deacetylase 5, over 50 µM; on Histone deacetylase 2, over 50 µM. Further, in test [2], the Ratio IC50 is 1500.

For the compound `Cn1cccc1C(=O)N1CCc2cc(C(=O)NO)ccc2C1`, the IC50 at Histone deacetylase 7 was over 50 µM; in test [1], 0.036 µM; on Histone deacetylase 5, over 50 µM; at Histone deacetylase 2 it was over 50 µM. The Ratio IC50 in test [2] was found to be 500.

These data come from ChEMBL document CHEMBL2429834, “Potent histone deacetylase inhibitors derived from 4-(aminomethyl)-N-hydroxybenzamide with high selectivity for the HDAC6 isoform” (J Med Chem, 2013).
